High-throughput results (PubChem BioAssay)
A selection: hits, their analogues and other compounds. The true share with any hit is near 3.7%.
TAAR1 ag – agonists of human TAAR1; 360,000 compounds, 0.99% hits; Q96RJ0; activation, % at 3 µM; CHO RD-HGA16 TAAR1, Fluo-8 calcium fluorescence; vehicle wells 0%, saturating PEA agonist 100%; AID 624467;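 active means activation above the mean activation of all test compounds in the run plus 3 SD, cut at about 38% in these data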
Target sequence (Q96RJ0 whole entry, looked up): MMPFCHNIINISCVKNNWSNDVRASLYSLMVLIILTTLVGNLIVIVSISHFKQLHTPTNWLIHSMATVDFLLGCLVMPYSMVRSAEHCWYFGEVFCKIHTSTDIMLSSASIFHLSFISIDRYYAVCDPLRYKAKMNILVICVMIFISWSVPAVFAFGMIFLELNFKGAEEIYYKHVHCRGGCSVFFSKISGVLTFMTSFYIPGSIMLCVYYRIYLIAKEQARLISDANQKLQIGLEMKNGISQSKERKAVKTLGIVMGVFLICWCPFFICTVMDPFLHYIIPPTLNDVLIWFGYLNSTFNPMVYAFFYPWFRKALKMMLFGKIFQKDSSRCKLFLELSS
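Test system: RD-HGA16 (CHO) cells co-expressing Gα16 and hTAAR1 | Doses: Single dose, 3 µM | Schedule: 17-24 h seeding, 75 min 37 °C dye, 30 min RT | Evaluation: % activation from peak over basal fluorescence ratio, DMSO-to-PEA scaled | Technique: Kinetic Fluo-8 calcium fluorescence | Benchmarks: Low control DMSO, high control PEA (EC100)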
rCAG RNA binder – r(CAG) repeat RNA binding. TO-PRO-1 dye displacement fluorescence. inhibition, % at 3 µM. 370,000 compounds, 1.3% hits;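 active means inhibition above the plate cutoff, the mean of all test compounds on that plate plus 3 SD, cut at about 35% in these data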;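 further: higher means more dye released from RNA so lower well fluorescence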
HCV NS3 hel inh – HCV NS3 helicase inhibition; NS3 helicase DNA unwinding, Cy5 molecular beacon fluorescence; inhibition, % at 10.9 µM; 290,000 compounds, 0.56% hits; AID 1800;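 active means inhibition above the mean of all tested compounds plus 3 SD, set per campaign, cut at about 35% in these data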
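Control set: DMSO versus 110 µM thioflavine S; Material: NS3 helicase fragment of HCV; Measured by: Cy5 fluorescence at 0 and 60 min, beacon hairpin quenching; Read-out basis: percent inhibition from t60/t0 fluorescence ratio; Times: reaction time 60 min, 25 °C; Repeats: single replicate; Compound dosing: single dose, 10.9 µM nominal final, DMSO 0.8% final.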
core dimer inh – HCV core protein dimerization inhibition | TR-FRET GST/Flag-core106 dimerization, 1536-well | inhibition, % at 5 µM | 300,000 compounds, 0.33% hits;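 active means inhibition above the mean of all tested compounds plus 3 SD, set per screening campaign, cut at about 45% in these data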
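Assay system: Tagged HCV core106 pair (GST and Flag) | Buffer or medium: KF-containing HEPES buffer, pH 7.45, DTT, CHAPS, BSA | Also added: Eu donor and XL665 acceptor anti-tag antibodies | Dosing: One concentration, 5 µM, in 0.5% DMSO | Timing: 4 h at 22.5 °C | Technique: TR-FRET 671 and 617 nm emission | Repeats: Singlicate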
TAAR1 antag – antagonists of human TAAR1 | 360,000 compounds, 1.5% hits | inhibition, % at 3 µM | CHO RD-HGA16 TAAR1, Fluo-8 calcium fluorescence, antagonist | Q96RJ0 | AID 624466;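 active means inhibition above a per-plate cutoff, the mean inhibition of test compounds on that plate plus 3 SD, cut at about 49% in these data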
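System: RD-HGA16 CHO cells with stable hTAAR1 and Gα16 | Probe or stimulus: EC80 β-phenethylamine stimulus | Dosing: 3 µM, single point | Times: Dye loading 75 min at 37 °C, then 30 min room temperature | Measured by: Fluo-8 calcium-sensitive fluorescence | Read-out basis: % inhibition of agonist calcium response | Replicates: n of 1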
nonsel antag count – nonselective antagonist in TAAR1 antagonist counter-screen | shares compounds with TAAR1 antag | counterscreen cell line, calcium fluorescence, antagonist mode | inhibition, % at 3 µM | 2,400 compounds, 77% hits; in the data active means inhibition above about 22%;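 further: CHO-Ga16 host cells stimulated with ATP at an EC80 level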
TAAR1 antag conf – human TAAR1 antagonism, confirmed; AID 651785; shares compounds with TAAR1 antag; 2,400 compounds, 40% hits; inhibition, % at 3 µM; TAAR1-expressing cells, fluorescence antagonist read-out; in the data active means inhibition above about 49%;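 further: CHO-Ga16 host cells challenged with agonist PEA near its EC80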
Ga16 ag counter – nonselective Ga16 agonist in TAAR1 antagonist counter-screen; 2,400 compounds, 18% hits; shares compounds with TAAR1 antag; Ga16-expressing cells, calcium fluorescence, agonist counterscreen; activation, % at 3 µM; in the data active means activation above about 12%
TAAR1 ag count – TAAR1 agonism, antagonist counter-screen | shares compounds with TAAR1 antag | hTAAR1 cell line, fluorescence activation, agonist mode | activation, % at 3 µM | 2,400 compounds, 2% hits | AID 651955; in the data active means activation above about 37%;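 further: CHO cells stably expressing TAAR1 with calcium dye readout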
A number is an active result; n = inactive; x = no result given.

SMILES	TAAR1 ag	rCAG RNA binder	HCV NS3 hel inh	core dimer inh	TAAR1 antag	nonsel antag count	TAAR1 antag conf	Ga16 ag counter	TAAR1 ag count
C#CCN(C[C@H]1[C@H](OC(=O)NCc2ccc(OC)c(OC)c2)[C@H](OC(=O)NCc2ccc(OC)c(OC)c2)C[C@@H](C(=O)OC)[C@H]1C(=O)OC)S(=O)(=O)c1ccc(C)cc1	n	n	x	x	58	27	n	n	n
O=C(NC(=S)Nc1ccc(CN2CCCCC2)cc1)c1cccc(OCc2ccccc2)c1	n	n	n	n	n	x	x	x	x
Cc1cccc(-c2noc(CCC(=O)NCCc3ccccc3)n2)c1	n	n	n	n	n	x	x	x	x
O=C(CS(=O)(=O)c1ccccc1)Nc1nc(-c2ccc(F)cc2)cs1	n	n	n	n	n	x	x	x	x
O=C(C1CCCN1S(=O)(=O)c1ccc([N+](=O)[O-])cc1)N1CCN(c2ccccc2)CC1 (configuration not stated)	x	n	x	x	x	x	x	x	x
COc1ccc(C(=O)Nc2ccc3c(c2)CCCN3C(=O)c2cccs2)c(OC)c1	n	n	n	n	54.7	25.9	n	n	n
NC(=O)c1nsc(C(=O)N(c2ccccc2)C(C(=O)NCc2ccc(F)cc2)c2ccco2)c1N (configuration not stated)	n	n	n	n	67.5	21.4	53.0	n	39.6
COc1cc(/C=C/c2ccc3c([N+](=O)[O-])cccc3n2)ccc1OCC(=O)O	n	n	n	n	n	x	x	x	x
CCN(CC)S(=O)(=O)c1ccc2nc(NC(=O)c3cccs3)sc2c1	n	n	n	n	63	n	n	n	n
COC(=O)C[C@@H]1CC[C@@H]2[C@@H](COc3ccc(NC(=O)Nc4ccccc4)cc3C(=O)N2C)O1	x	n	x	x	x	x	x	x	x
Cc1cccc(N2CCN(C(=O)CCn3c(=O)[nH]c4ccsc4c3=O)CC2C)c1 (configuration not stated)	n	n	n	n	60	23	n	n	n
CC1(C)c2[nH]c3ccccc3c2C[C@@H]2C(=O)N(c3ccc(F)cc3F)C(=O)N21	n	n	x	n	61	40	52	17	n
CC(C)(C)c1ccc(CC(=O)N2CCC2(C)C(=O)NS(=O)(=O)c2ccc3c(c2)CCO3)cc1 (configuration not stated)	n	n	x	x	n	x	x	x	x
c1ccc(OCc2nnc(SCc3nc4ccccc4[nH]3)n2-c2ccccc2)cc1	x	n	x	x	x	x	x	x	x
CCOC(=O)c1cc(C(=O)OCC)c(=O)[nH]c1C	n	n	n	n	n	x	x	x	x
CCN(CC)S(=O)(=O)c1ccc(N2CCOCC2)c(NC(=O)c2c3c(nc4ccccc24)CCC3)c1	n	n	n	76.6	55.7	n	n	n	n
CCCCn1c(=NC(=O)c2ccco2)c(C(=O)OCC)cc2c(=O)n3ccccc3nc21	n	n	n	n	n	x	x	x	x
COc1ccc(-c2cc3nc(-c4ccccc4)cc(N4CCCC(O)C4)n3n2)cc1 (configuration not stated)	n	n	n	n	n	x	x	x	x
CC(C)[C@H](NC(=O)c1ccccc1)C(=O)OCc1nc2scc(-c3ccccc3)c2c(=O)[nH]1	n	n	n	n	73	36	55	n	n
COc1ccc(Nc2nc(C(=O)N3CCc4ccccc4C3)cs2)cc1	n	n	n	n	n	x	x	x	x
O=C(CN(c1ccccc1)S(=O)(=O)c1ccccc1)NCCSc1nc2ccccc2s1	n	n	n	n	71.4	36.2	62.0	n	n
COc1ccc(/C=N/NC(=O)c2cccc(NC(=O)c3ccccc3Cl)c2)c(OC)c1	n	n	n	n	60	24	n	n	n
CC(C)N(Cc1cn(Cc2ccccc2)nn1)S(=O)(=O)c1ccccc1Br	x	n	x	x	x	x	x	x	x
